{"data": "Measured values from different studies", "ABL1 phosphorylated": "Tyrosine-protein kinase ABL1, phosphorylated (ABL1, Homo sapiens, UniProt P00519)", "ABL1 F317L non-phosphorylated": "Tyrosine-protein kinase ABL1, non-phosphorylated (ABL1, Homo sapiens, UniProt P00519, F317L)", "ABL1 E255K phosphorylated": "Tyrosine-protein kinase ABL1, phosphorylated (ABL1, Homo sapiens, UniProt P00519, E255K)", "ABL1 T315I phosphorylated": "Tyrosine-protein kinase ABL1, phosphorylated (ABL1, Homo sapiens, UniProt P00519, T315I)", "ABL1 non-phosphorylated": "Tyrosine-protein kinase ABL1, non-phosphorylated (ABL1, Homo sapiens, UniProt P00519)", "ABL1 Y253F phosphorylated": "Tyrosine-protein kinase ABL1, phosphorylated (ABL1, Homo sapiens, UniProt P00519, Y253F)", "ABL1 F317I non-phosphorylated": "Tyrosine-protein kinase ABL1, non-phosphorylated (ABL1, Homo sapiens, UniProt P00519, F317I)", "ABL1 H396P phosphorylated": "Tyrosine-protein kinase ABL1, phosphorylated (ABL1, Homo sapiens, UniProt P00519, H396P)", "ABL1 M351T": "Tyrosine-protein kinase ABL1 (ABL1, Homo sapiens, UniProt P00519, M351T)", "note": "Protocols differ between the studies behind these lines."}
{"SMILES": "C=CC(=O)N1CCC(C(=O)NCC(=O)N2CCN(c3nc(-c4cnc(N)nc4C(F)F)nc(N4CCOCC4)n3)CC2)CC1", "target": "Tyrosine-protein kinase ABL1, phosphorylated (ABL1, Homo sapiens, UniProt P00519, F317I)", "test": "binding, competition with immobilised ligand", "conditions": "1 µM", "remaining binding [%]": 94}
{"SMILES": "C[C@@H]1CN(c2cc(-c3n[nH]c4ccc(OC5(C)CC5)cc34)ncn2)C[C@H](C)O1", "target": "ABL1 phosphorylated", "test": "cell-free assay, competition with immobilised ligand", "conditions": "0.1 µM", "remaining binding [%]": 67}
{"SMILES": "CN(C)c1ncc(F)c(-c2cnn3ncccc23)n1", "target": "ABL1 phosphorylated", "test": "binding", "conditions": "1 µM", "remaining binding [%]": 82}
{"SMILES": "O=C(c1ccc(Nc2ncc(Cl)c(-c3cc4ccccc4s3)n2)cc1)N1CCC(N2CCCC2)CC1", "target": "ABL1 F317L non-phosphorylated", "test": "binding, competition with immobilised ligand", "conditions": "1 µM", "remaining binding [%]": 63}
{"SMILES": "COc1cnc(Nc2cccc(S(N)(=O)=O)c2)nc1N1CCN(c2ccccc2)CC1", "target": "ABL1 E255K phosphorylated", "test": "binding, competition with immobilised ligand", "conditions": "1 µM", "remaining binding [%]": 84}
{"SMILES": "C[C@H](c1ccc(F)cc1)N(Cc1cccc(C(=O)O)c1)C(=O)c1cnc2ccccc2c1", "target": "ABL1 T315I phosphorylated", "test": "cell-free assay, competition with immobilised ligand", "conditions": "1 µM", "remaining binding [%]": 75}
{"SMILES": "CN(C)c1nccc(-c2cnc3ncccn23)n1", "target": "Tyrosine-protein kinase ABL1 (ABL1, Homo sapiens, UniProt P00519, T315I)", "test": "binding", "conditions": "1 µM", "remaining binding [%]": 52}
{"SMILES": "CNC(=O)[C@@H]1CC[C@@H](n2c(-c3ccc4cnccc4c3)nc3ccc(C(=O)NCc4cccc(C(N)=O)c4)cc32)C1", "target": "ABL1 non-phosphorylated", "test": "binding, competition with immobilised ligand", "conditions": "1 µM", "remaining binding [%]": 69}
{"SMILES": "F[C@@H]1CCN(c2nccc(-c3cnn4ncccc34)n2)C1", "target": "Tyrosine-protein kinase ABL1 (ABL1, Homo sapiens, UniProt P00519, Q252H)", "test": "binding", "conditions": "1 µM", "remaining binding [%]": 93}
{"SMILES": "O=C(NS(=O)(=O)c1ccc(NCC2CCOCC2)c([N+](=O)[O-])c1)c1ccc(N2CCN(Cc3ccc(C(F)(F)F)cc3-c3ccc(Cl)cc3)CC2)cc1Oc1cnc2[nH]ccc2c1", "target": "Tyrosine-protein kinase ABL1, phosphorylated (ABL1, Homo sapiens, UniProt P00519, M351T)", "test": "cell-free assay, competition with immobilised ligand", "conditions": "1 µM", "remaining binding [%]": 100}
{"SMILES": "c1cnn2ncc(-c3ccnc(N4CCC45COC5)n3)c2c1", "target": "ABL1 non-phosphorylated", "test": "binding", "conditions": "1 µM", "remaining binding [%]": 68}
{"SMILES": "CS(=O)(=O)N1CCCC(NC(=O)[C@H](CCC2CCCCC2)NC(=O)c2ccc(CNC(=O)c3cnc4ccccn34)cc2)C1 (stereo partly drawn)", "target": "ABL1 Y253F phosphorylated", "test": "cell-free assay, competition with immobilised ligand", "conditions": "0.1 µM", "remaining binding [%]": 76}
{"SMILES": "c1cncc(-c2cccc(Nc3nccc(NC4CCCCC4)n3)c2)c1", "target": "ABL1 phosphorylated", "test": "binding, competition with immobilised ligand", "conditions": "10 µM", "remaining binding [%]": 32}
{"SMILES": "CO[C@@H](C)c1c(Nc2ccc([C@H](N(C)C(=O)C3CCS(=O)(=O)CC3)C(F)(F)F)cc2)cnc2cc(Cl)nn12", "target": "ABL1 F317I non-phosphorylated", "test": "binding, competition with immobilised ligand", "conditions": "1 µM", "remaining binding [%]": 100}
{"SMILES": "CC1CCCN1c1nccc(-c2cnn3ncccc23)n1 (stereo not drawn)", "target": "ABL1 phosphorylated", "test": "binding", "conditions": "1 µM", "remaining binding [%]": 96}
{"SMILES": "COc1ncc2cc3ccccc3nc2c1C#N", "target": "ABL1 phosphorylated", "test": "cell-free assay, competition with immobilised ligand", "conditions": "5 µM", "remaining binding [%]": 93}
{"SMILES": "COC(=O)Nc1nc2ccc(C(=O)c3ccccc3)cc2[nH]1", "target": "ABL1 E255K phosphorylated", "test": "cell-free assay, competition with immobilised ligand", "conditions": "10 µM", "remaining binding [%]": 2.2}
{"SMILES": "C[C@@H](c1ccc(-n2cnc3c(N)ncnc32)cc1)N1CCc2nn(C)c(Cc3ccccc3)c2C1=O", "target": "ABL1 Y253F phosphorylated", "test": "binding, competition with immobilised ligand", "conditions": "0.1 µM", "remaining binding [%]": 47}
{"SMILES": "CCOC(=O)c1cc2cc(-c3cc(C(=O)NCc4ccc(C(=O)O)cc4)nn3C)ccc2[nH]1", "target": "ABL1 H396P phosphorylated", "test": "cell-free assay, competition with immobilised ligand", "conditions": "0.1 µM", "remaining binding [%]": 85}
{"SMILES": "CCN1CCN(Cc2ccc(C(=O)Nc3ccc(C)c(Oc4ccc5c(c4)CC(=O)N5)c3)cc2C(F)(F)F)CC1", "target": "ABL1 E255K phosphorylated", "test": "binding, competition with immobilised ligand", "conditions": "1 µM", "remaining binding [%]": 74}
{"SMILES": "COc1cnc(Nc2cccc(S(N)(=O)=O)c2)nc1N1CCN(c2ccccc2)C(=O)C1", "target": "Tyrosine-protein kinase ABL1, non-phosphorylated (ABL1, Homo sapiens, UniProt P00519, Q252H)", "test": "binding, competition with immobilised ligand", "conditions": "1 µM", "remaining binding [%]": 95}
{"SMILES": "Cc1cnc(Nc2ccc(C(=O)N3CCC(N4CCCC4)CC3)cc2)nc1-c1cc2ccccc2s1", "target": "ABL1 F317I non-phosphorylated", "test": "binding, competition with immobilised ligand", "conditions": "1 µM", "remaining binding [%]": 100}
{"SMILES": "O=C(NCC1CCOCC1)c1n[nH]cc1NC(=O)c1c(F)cccc1F", "target": "ABL1 H396P phosphorylated", "test": "binding, competition with immobilised ligand", "conditions": "1 µM", "remaining binding [%]": 93}
{"SMILES": "Nc1ncc2c(n1)-c1c([nH]c3ccc(C#CC4CC4)cc13)CCCC2", "target": "ABL1 non-phosphorylated", "test": "binding, competition with immobilised ligand", "conditions": "1 µM", "remaining binding [%]": 95}
{"SMILES": "N[C@@H]1CCN(c2nccc(-c3cnn4ncccc34)n2)C1", "target": "ABL1 M351T", "test": "binding", "conditions": "1 µM", "remaining binding [%]": 100}
{"SMILES": "O=C(NCCCN1CCOCC1)c1ccc(Nc2nccc(-c3cc4ccccc4s3)n2)cc1", "target": "ABL1 E255K phosphorylated", "test": "binding, competition with immobilised ligand", "conditions": "1 µM", "remaining binding [%]": 45}
{"SMILES": "CO[C@H]1CC[C@H](CNc2ccc(S(=O)(=O)NC(=O)c3ccc(N4CCN(CC5=C(c6ccc(Cl)cc6)CC(C)(C)CC5)CC4)cc3Oc3cnc4[nH]ccc4c3)cc2[N+](=O)[O-])CC1", "target": "ABL1 E255K phosphorylated", "test": "binding, competition with immobilised ligand", "conditions": "1 µM", "remaining binding [%]": 74}
{"SMILES": "O=C(NCCCN1CCOCC1)c1ccc(Nc2ncc(Cl)c(-c3ccc(Cl)s3)n2)cc1", "target": "ABL1 E255K phosphorylated", "test": "binding, competition with immobilised ligand", "conditions": "1 µM", "remaining binding [%]": 37}
{"SMILES": "CC(C)(C)c1ccc(-c2nc(CBr)nn2-c2cccc(O)c2)cc1", "target": "ABL1 T315I phosphorylated", "test": "cell-free assay, competition with immobilised ligand", "conditions": "10 µM", "remaining binding [%]": 82}
{"SMILES": "CCOCCn1cc(C(=O)Nc2ccc(-n3nc(-c4cccnc4)cc3C(F)(F)F)cn2)ccc1=O", "target": "ABL1 T315I phosphorylated", "test": "cell-free assay, competition with immobilised ligand", "conditions": "1 µM", "remaining binding [%]": 96}
{"SMILES": "C[C@@H]1CCN(c2nccc(-c3cnn4ncccc34)n2)C1", "target": "ABL1 non-phosphorylated", "test": "binding", "conditions": "1 µM", "remaining binding [%]": 81}
{"SMILES": "O=C(Nc1c[nH]nc1C(=O)NC1CCNCC1)c1cc(F)cc(F)c1", "target": "Tyrosine-protein kinase ABL1, non-phosphorylated (ABL1, Homo sapiens, UniProt P00519, T315I)", "test": "binding, competition with immobilised ligand", "conditions": "1 µM", "remaining binding [%]": 100}
{"SMILES": "O=C(c1ccc(Nc2nccc(-c3cc4ccccc4s3)n2)cc1)N1CCC(N2CCCC2)CC1", "target": "Tyrosine-protein kinase ABL1, non-phosphorylated (ABL1, Homo sapiens, UniProt P00519, H396P)", "test": "binding, competition with immobilised ligand", "conditions": "1 µM", "remaining binding [%]": 3.1}
{"SMILES": "CN1CCN(c2ccc(Nc3nccc(-c4ccccc4)n3)cc2C(F)(F)F)CC1", "target": "ABL1 M351T", "test": "binding", "conditions": "10 µM", "remaining binding [%]": 15}
{"SMILES": "O=C(c1ccc(Nc2ncc(Cl)c(-c3ccc(Cl)s3)n2)cc1)N1CCC(N2CCCC2)CC1", "target": "ABL1 F317L non-phosphorylated", "test": "binding, competition with immobilised ligand", "conditions": "1 µM", "remaining binding [%]": 65}
{"SMILES": "CN(C)c1nccc(-c2cnn3ncccc23)n1", "target": "ABL1 M351T", "test": "binding", "conditions": "1 µM", "remaining binding [%]": 100}
